Reference: ChEMBL document CHEMBL3525963, “Tissue distribution and elimination of [14C]apixaban in rats” (Drug Metab Dispos, 2011)

Columns and labels:
[1] = test system: Rattus norvegicus; test: Biodistribution in pregnant Sprague-Dawley rat amnion at 5 mg/kg, po administered as single dose measured after 24 hrs; assay type: ADME, organism-based; design: dose 5 mg/kg, dosed compound name [14C]-apixaban, route oral; conditions: in vivo
[2] = test system: Rattus norvegicus; test: Biodistribution in female Sprague-Dawley rat brown fat at 5 mg/kg, po administered as single dose measured after 24 hrs; assay type: ADME, organism-based, Brown adipose tissue; design: dose 5 mg/kg, dosed compound name [14C]-apixaban, route oral; conditions: in vivo
Summary of the method: (§1)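 Quantitative whole-body autoradiography was run after a single 5 mg/kg (100 μCi/kg) oral gavage to fasted female or pregnant SD rats, one rat per time point. Carcasses were frozen in hexane/dry ice, and 40 µm sagittal sections were dried at −20°C for at least 48 h. Sections were exposed to a phosphor plate alongside [14C]glucose standards (0.001–6.5 µCi/g). Results are µg eq/g, with LLOQ 0.037 µg eq/g.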

[3] = test system: Thymus; test: Biodistribution in female Sprague-Dawley rat thymus at 5 mg/kg, po administered as single dose measured after 72 hrs; assay type: ADME, organism-based; design: dose 5 mg/kg, dosed compound name [14C]-apixaban, route oral; conditions: in vivo; summary of the method: as §1
[4] = test system: Pancreas; test: Biodistribution in female Sprague-Dawley rat pancreas at 5 mg/kg, po administered as single dose measured after 4 hrs; assay type: ADME, organism-based; design: dose 5 mg/kg, dosed compound name [14C]-apixaban, route oral; conditions: in vivo
Summary of the method: (§2)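 [¹⁴C]Apixaban given by oral gavage at 5 mg/kg (100 μCi/kg) in 0.5% Tween 80 in Labrafil (1.0 mg/mL dosing solution) to rats fasted overnight through 4 h post-dose. One rat per time point; carcass frozen in hexane/dry ice. Quantitative whole-body autoradiography used 40 µm sagittal sections and a phosphor imaging plate calibrated with [¹⁴C]glucose standards (0.001–6.5 μCi/g). Read-out in µg eq apixaban/g; LLOQ 0.037 μg eq/g.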

[5] = test system: Pancreas; test: Biodistribution in male Sprague-Dawley rat pancreas at 5 mg/kg, po administered as single dose measured after 72 hrs; assay type: ADME, organism-based; design: dose 5 mg/kg, dosed compound name [14C]-apixaban, route oral; conditions: in vivo
Summary of the method: (§3)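 Fasted male SD rats (225-252 g) each received one oral gavage dose of [14C]apixaban, 5 mg/kg (100 μCi/kg), in 0.5% Tween 80/Labrafil vehicle. One rat was killed per time point, from 0.5 to 168 h. Frozen carcasses were cut into 40 µm sagittal whole-body sections and read by QWBA phosphor imaging against [14C]glucose calibrants. Results are in µg apixaban eq/g; BLQ <0.037 µg eq/g.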

[6] = test system: Rattus norvegicus; test: Biodistribution in fetal brain of pregnant Sprague-Dawley rat at 5 mg/kg, po administered as single dose measured after 4 hrs; assay type: ADME, organism-based; design: dose 5 mg/kg, dosed compound name [14C]-apixaban, route oral; conditions: in vivo
Summary of the method: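 Pregnant SD rats received a single oral gavage of [14C]apixaban at 5 mg/kg (100 μCi/kg; 1.0 mg/mL, 20 μCi/mL in 0.5% Tween 80/Labrafil) after fasting, one dam per time point. Frozen carcasses were cut into 40 µm sagittal sections and read by phosphor-imaging QWBA against [14C]glucose standards. Fetal tissue radioactivity is reported as µg eq/g, with LLOQ 0.037 µg eq/g.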

[7] = test system: Harderian gland; test: Biodistribution in pregnant Sprague-Dawley rat harderian gland at 5 mg/kg, po administered as single dose measured after 1 hr; assay type: ADME, organism-based; design: dose 5 mg/kg, dosed compound name [14C]-apixaban, route oral; conditions: in vivo
[8] = test system: Lung; test: Biodistribution in male Sprague-Dawley rat lung at 5 mg/kg, po administered as single dose measured after 24 hrs; assay type: ADME, organism-based; design: dose 5 mg/kg, dosed compound name [14C]-apixaban, route oral; conditions: in vivo
Summary of the method: (§4)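 [14C]apixaban (1.0 mg/mL, 20 μCi/mL) in 0.5% Tween 80 in Labrafil, given by oral gavage at 100 μCi/kg to male rats (225-252 g) fasted overnight through 4 h post-dose. One rat per time point. Carcasses frozen in hexane/dry ice and cut into 40 µm sagittal sections. QWBA read on phosphor plates against [14C]glucose standards, reported as µg eq/g. LLOQ 0.037 µg eq/g.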

[9] = test system: Rattus norvegicus; test: Biodistribution in male Sprague-Dawley rat salivary gland at 5 mg/kg, po administered as single dose measured after 8 hrs; assay type: ADME, organism-based; design: dose 5 mg/kg, dosed compound name [14C]-apixaban, route oral; conditions: in vivo
[10] = test system: Rattus norvegicus; test: Biodistribution in male Sprague-Dawley rat bone marrow at 5 mg/kg, po administered as single dose measured after 1 hr; assay type: ADME, organism-based; design: dose 5 mg/kg, dosed compound name [14C]-apixaban, route oral; conditions: in vivo
Summary of the method: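 Fasted male rats, 225-252 g, received [14C]apixaban by single oral gavage at 100 μCi/kg in 0.5% Tween 80/Labrafil. One rat was killed per time point and the carcass frozen. Tissue radioactivity was quantified by QWBA (40 µm sagittal sections, phosphor plate, [14C]glucose calibration) as µg eq apixaban/g, with LLOQ 0.037 μg eq/g.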

[11] = test system: Blood; test: Biodistribution in female Sprague-Dawley rat blood at 5 mg/kg, po administered as single dose measured after 72 hrs; assay type: ADME, organism-based; design: dose 5 mg/kg, dosed compound name [14C]-apixaban, route oral; conditions: in vivo; summary of the method: as §1
[12] = test system: Adrenal gland; test: Biodistribution in male Sprague-Dawley rat adrenal gland at 5 mg/kg, po administered as single dose measured after 72 hrs; assay type: ADME, organism-based; design: dose 5 mg/kg, dosed compound name [14C]-apixaban, route oral; conditions: in vivo; summary of the method: as §3
[13] = test system: Brain; test: Biodistribution in male Sprague-Dawley rat brain at 5 mg/kg, po administered as single dose measured after 8 hrs; assay type: ADME, organism-based; design: dose 5 mg/kg, dosed compound name [14C]-apixaban, route oral; conditions: in vivo
[14] = test system: Heart; test: Biodistribution in male Sprague-Dawley rat heart at 5 mg/kg, po administered as single dose measured after 72 hrs; assay type: ADME, organism-based; design: dose 5 mg/kg, dosed compound name [14C]-apixaban, route oral; conditions: in vivo; summary of the method: as §3
[15] = test system: Rattus norvegicus; test: Biodistribution in female Sprague-Dawley rat brown fat at 5 mg/kg, po administered as single dose measured after 0.5 hrs; assay type: ADME, organism-based, Brown adipose tissue; design: dose 5 mg/kg, dosed compound name [14C]-apixaban, route oral; conditions: in vivo
Summary of the method: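 [14C]apixaban (20 μCi/mL in dosing solution) in 0.5% Tween 80 in Labrafil given by oral gavage to fasted female rats, 206-213 g, at 100 μCi/kg. One rat per time point was euthanized and snap-frozen. Sagittal 40 µm whole-body sections were read by QWBA phosphor imaging against [14C]glucose standards. Results are in µg eq apixaban/g, with LLOQ 0.037 μg eq/g.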

[16] = test system: Rattus norvegicus; test: Biodistribution in female Sprague-Dawley rat bone marrow at 5 mg/kg, po administered as single dose measured after 72 hrs; assay type: ADME, organism-based; design: dose 5 mg/kg, dosed compound name [14C]-apixaban, route oral; conditions: in vivo; summary of the method: as §1
[17] = test system: Rattus norvegicus; test: Biodistribution in male Sprague-Dawley rat salivary gland at 5 mg/kg, po administered as single dose measured after 4 hrs; assay type: ADME, organism-based; design: dose 5 mg/kg, dosed compound name [14C]-apixaban, route oral; conditions: in vivo
[18] = test system: Harderian gland; test: Biodistribution in female Sprague-Dawley rat harderian gland at 5 mg/kg, po administered as single dose measured after 0.5 hrs; assay type: ADME, organism-based; design: dose 5 mg/kg, dosed compound name [14C]-apixaban, route oral; conditions: in vivo; summary of the method: as §2
[19] = test system: Adrenal gland; test: Biodistribution in male Sprague-Dawley rat adrenal gland at 5 mg/kg, po administered as single dose measured after 1 hr; assay type: ADME, organism-based; design: dose 5 mg/kg, dosed compound name [14C]-apixaban, route oral; conditions: in vivo; summary of the method: as §2
[20] = test system: Rattus norvegicus; test: Biodistribution in pregnant Sprague-Dawley rat placenta at 5 mg/kg, po administered as single dose measured after 24 hrs; assay type: ADME, organism-based; design: dose 5 mg/kg, dosed compound name [14C]-apixaban, route oral; conditions: in vivo
[21] = test system: Heart; test: Biodistribution in female Sprague-Dawley rat heart at 5 mg/kg, po administered as single dose measured after 24 hrs; assay type: ADME, organism-based; design: dose 5 mg/kg, dosed compound name [14C]-apixaban, route oral; conditions: in vivo; summary of the method: as §1
[22] = test system: Pancreas; test: Biodistribution in male Sprague-Dawley rat pancreas at 5 mg/kg, po administered as single dose measured after 24 hrs; assay type: ADME, organism-based; design: dose 5 mg/kg, dosed compound name [14C]-apixaban, route oral; conditions: in vivo; summary of the method: as §4
[23] = test system: Heart; test: Biodistribution in pregnant Sprague-Dawley rat heart at 5 mg/kg, po administered as single dose measured after 48 hrs; assay type: ADME, organism-based; design: dose 5 mg/kg, dosed compound name [14C]-apixaban, route oral; conditions: in vivo
Summary of the method: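 Fasted pregnant SD rats (n=6, 270-319 g) each received one oral gavage dose of [14C]apixaban, 5 mg/kg (100 μCi/kg), in 0.5% Tween 80/Labrafil. One rat was killed at each of 0.5, 1, 4, 8, 24 and 48 h. Carcasses were frozen in hexane/dry ice, cut into 40 µm sagittal sections, exposed to phosphor plates and quantified against [14C]glucose standards as µg eq/g. LLOQ was 0.037 µg eq/g.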

[24] = test system: Muscle tissue; test: Biodistribution in pregnant Sprague-Dawley rat muscle at 5 mg/kg, po administered as single dose measured after 4 hrs; assay type: ADME, organism-based; design: dose 5 mg/kg, dosed compound name [14C]-apixaban, route oral; conditions: in vivo
[25] = Drug excretion in Sprague-Dawley rat urine assessed as apixaban level at 30 mg/kg, po by HPLC method; conditions: read-out: Compound recovery
[26] = test system: Rattus norvegicus; test: Biodistribution in male Sprague-Dawley rat kidney cortex at 5 mg/kg, po administered as single dose measured after 24 hrs; assay type: ADME, organism-based; design: dose 5 mg/kg, dosed compound name [14C]-apixaban, route oral; conditions: in vivo

Question: With `COc1ccc(-n2nc(C(N)=O)c3c2C(=O)N(c2ccc(N4CCCC[14C]4=O)cc2)CC3)cc1` as the compound, how does the Radiolabel recovery [1] read?
Answer: The Radiolabel recovery was 3.52 ugequiv/g.

Question: And the Radiolabel recovery [2]?
Answer: The Radiolabel recovery was “Not detected assumed BLQ”.

Question: And the Radiolabel recovery [3]?
Answer: The Radiolabel recovery was “Not detected assumed BLQ”.

Question: What about the Radiolabel recovery [4] of the same compound?
Answer: Its Radiolabel recovery is 0.55 ugequiv/g.

Question: And the Radiolabel recovery [5]?
Answer: The Radiolabel recovery was “Not detected assumed BLQ”.

Question: And the Radiolabel recovery [6]?
Answer: Its Radiolabel recovery is 0.06 ugequiv/g.

Question: And the Radiolabel recovery [7]?
Answer: The Radiolabel recovery was 1.09 ugequiv/g.

Question: And the Radiolabel recovery [8]?
Answer: The Radiolabel recovery was < 0.037 ugequiv/g.

Question: And the Radiolabel recovery [9]?
Answer: The Radiolabel recovery was 0.13 ugequiv/g.

Question: What about the Radiolabel recovery [10] of the same compound?
Answer: Its Radiolabel recovery is 0.57 ugequiv/g.

Question: What about the Radiolabel recovery [11] of the same compound?
Answer: Its Radiolabel recovery is “Not detected assumed BLQ”.

Question: And the Radiolabel recovery [12]?
Answer: Its Radiolabel recovery is “Not sampled as not visualised in autoradiograph”.

Question: And the Radiolabel recovery [13]?
Answer: The Radiolabel recovery was < 0.037 ugequiv/g.

Question: And the Radiolabel recovery [14]?
Answer: The Radiolabel recovery was “Not detected assumed BLQ”.

Question: What about the Radiolabel recovery [15] of the same compound?
Answer: Its Radiolabel recovery is 0.48 ugequiv/g.

Question: What about the Radiolabel recovery [16] of the same compound?
Answer: The Radiolabel recovery was “Not detected assumed BLQ”.

Question: What about the Radiolabel recovery [17] of the same compound?
Answer: The Radiolabel recovery was 0.54 ugequiv/g.

Question: And the Radiolabel recovery [18]?
Answer: The Radiolabel recovery was 0.4 ugequiv/g.

Question: And the Radiolabel recovery [19]?
Answer: The Radiolabel recovery was 1.2 ugequiv/g.

Question: And the Radiolabel recovery [20]?
Answer: The Radiolabel recovery was < 0.037 ugequiv/g.

Question: And the Radiolabel recovery [21]?
Answer: Its Radiolabel recovery is “Not detected assumed BLQ”.

Question: And the Radiolabel recovery [22]?
Answer: The Radiolabel recovery was < 0.037 ugequiv/g.

Question: And the Radiolabel recovery [23]?
Answer: Its Radiolabel recovery is “Not detected assumed BLQ”.

Question: What about the Radiolabel recovery [24] of the same compound?
Answer: The Radiolabel recovery was 0.5 ugequiv/g.

Question: What about the dose excreted [25] of the same compound?
Answer: The dose excreted was 93%.

Question: And the Radiolabel recovery [26]?
Answer: The Radiolabel recovery was < 0.037 ugequiv/g.
